Assay results: the RNAGym collection of RNA variant scans (doi:10.1126/science.aae0568)
Variants at the floor of the assay were thinned out.

B1: tRNA (parent)
chain: GUUCCGUUGGCGUAAUGGUAACGCGUCUCCCUCCUAAGGAGAAGACUGCGGGUUCGAGUCCCGUACGGAACG

Variants of: B1
Assay: yeast fitness relative to wild type (ratio to wild type); higher = fitter; tRNA-Arg(CCU), competitive growth, 37 C, YPD
How it was run: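 Changes in genotype frequencies gave Darwinian fitness relative to wild type. Frequencies were read by 100-nucleotide paired-end sequencing of gene amplicons before and after pooled Saccharomyces cerevisiae strains, carrying tRNA-Arg(CCU) gene variants at the native locus, were competed in YPD at 37°C for 24 hours in six replicates. A genotype was kept only with ≥ 100 starting reads, and estimates < 0.5 were set to 0.5.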

Q: For GUUCCGUUGGCGUAAUGGUAAUGAGUCUCCCUCCUAAGGAGGAGACUGCGGGUUCGAGUCCCGUACGGAACG [C22U C24A A42G], which yeast fitness is on record?
A: ≤ 0.5

Q: Which yeast fitness does the source give for GUUCCGUUGGCGUAAUGGUAAUGCGUCUCCCUCCUAAGGGGAAGACUGCGGGUUCGAGUCCCGUACGGAACG [C22U A40G] here?
A: 0.834

Q: With GUUCCGUUGGCGUAAUGGUAAUGCGUCUCCCUCCUAAGGUGAUGACUGCGGGUUCGAGUCCCGUACGGAACG [C22U A40U A43U] as the variant, how does the yeast fitness read?
A: ≤ 0.5

Q: With GUUCCGUUGGCGUAAUGGUAAUGCGUCUCCCUCCUAAGGAGAAGUCUGCGGGUUCGAGUCCUGUACGGAACG [C22U A45U C62U] as the variant, how does the yeast fitness read?
A: 0.671

Q: Which yeast fitness does the source give for GUUCCGUUGGCGUAAUGGUAAUGCGUCUACCUCCUAAGGAGAAGACUGCGGGUUGGAGUCCCGUUCAGAACG [C22U C29A C55G A65U G67A] here?
A: 0.578

Q: Which yeast fitness does the source give for GUUCCGUUGGCGUAAUGGUAAUGCGUCUUCCUCCUAAGGCGAAGACUGCGGGUUCGAGUCCCGUACGGAACG [C22U C29U A40C] here?
A: 0.667

Q: With GUUCCGUUGGCGUAAUGGUAAUGAGUCUCCCUCCUAAGGAGAAGACUGCGGGUUCGAGUCCCGUACGGAUCG [C22U C24A A70U] as the variant, how does the yeast fitness read?
A: ≤ 0.5

Q: Which yeast fitness does the source give for GUUCCGUUGGCGUAAUGGUAAUGCGUCUCACUCUUAACGAGAAGACUGCGGGUUCGAGUCCCGUACGGAACG [C22U C30A C34U G38C] here?
A: ≤ 0.5

Q: Which yeast fitness does the source give for GUUCCGUUGGCGUAAUGGUAAUGCGUCUCCCUCCUAAGGAGUAGACUGCGCGUUCGAGUCCUGUACGGAACG [C22U A42U G51C C62U] here?
A: ≤ 0.5

Q: For GUUCCGUUGGCGUAAUGGUAAUGCGUCUCCCUCCUAAGGAGAAGACUGCGGGUUCGAGUCCCGUACGGCACG [C22U A69C], which yeast fitness is on record?
A: 0.876

Q: With GUUCCGUUGGCGUAAUGGUAAUGCGUCUCCCUCCUAAGGAGGAGACUGCGGGUUGGAGUCCCGUACGGAUCG [C22U A42G C55G A70U] as the variant, how does the yeast fitness read?
A: 0.556

Q: For GUUCCGUUGGCGUAAUGGUAAUGCGUCUGCCUCCUUAGGACAAGCCUGUGGGUCCGAGUCUCGUACGGAACG [C22U C29G A36U G41C A45C C49U U54C C61U], which yeast fitness is on record?
A: ≤ 0.5

Q: With GUUCCGUUGGCGUAAUGGUAAUGCGUCUCCCUCCUAAGGGGAUGAGUGGGGGUUCGAGUCCCGUACGGAGCG [C22U A40G A43U C46G C49G A70G] as the variant, how does the yeast fitness read?
A: ≤ 0.5

Q: For GUUCCGUUGGCGUAAUGGUAAUGCGUCUCCCUCCUAAGGUGAUGAUUGCGGGUUUGAGUCCCGUUCGGAACG [C22U A40U A43U C46U C55U A65U], which yeast fitness is on record?
A: ≤ 0.5

Q: Which yeast fitness does the source give for GUUCCGUUGGCGUAAUGGUAAUGCGUCUCCCUCCUAAGGUGAAGACCGCGGGUUCGAGUCCCGUACGGAACG [C22U A40U U47C] here?
A: 0.544

Q: With GUUCCGUUGGCGUAAUGGUAAUGCGUUUCCCUGCUAAGGAGAACACUGCGGGUUCGAGUCCCGUACGGAACG [C22U C27U C33G G44C] as the variant, how does the yeast fitness read?
A: ≤ 0.5

Q: Which yeast fitness does the source give for GUUCCGUUGGCGUAAUGGUAAUGCGUUUCCCUCCUAAGGAGAAGACUGCGGGUGCGAGUCCCGUACGGAACG [C22U C27U U54G] here?
A: ≤ 0.5

Q: Which yeast fitness does the source give for GUUCCGUUGGCGUAAUGGUAAUGCGUCUUCCUCCUAAGGAAAAGACUACGGGUUCGAGUCCAGUACGGAACG [C22U C29U G41A G48A C62A] here?
A: 0.611

Q: With GUUCCGUUGGCGUAAUGGUAAUGUGUCUCCCUCCUAAGGAGAAGACUGCGCGUUCGAGUCCCGUACGGAACG [C22U C24U G51C] as the variant, how does the yeast fitness read?
A: ≤ 0.5

Q: For GUUCCGUUGGCGUAAUGGUAAUGCGUCUCCCUCCUGAGGAGAAGACUGCGCGUUCGAGUCCCGUCCGGAACG [C22U A36G G51C A65C], which yeast fitness is on record?
A: 0.6

Q: Which yeast fitness does the source give for GUUCCGUUGGCGUAAUGGUAAUGCGUCUCCCUCCUAAGGAGAAGACUGCGGGUUCGGGUACCGUACGGAACG [C22U A57G C60A] here?
A: ≤ 0.5

Q: For GUUCCGUUGGCGUAAUGGUAAUGCGUCUCCCUCCUAAGGAGCAGACUGCGGGUUCGCGUCCCGUACGGAACG [C22U A42C A57C], which yeast fitness is on record?
A: ≤ 0.5

Q: Which yeast fitness does the source give for GUUCCGUUGGCGUAAUGGUAAUGUGUUUCCUUCCUAAGGAGAAGACUGCGGGUUCGAGUCCUGUACGGAACG [C22U C24U C27U C31U C62U] here?
A: ≤ 0.5

Q: For GUUCCGUUGGCGUAAUGGUAAUGCGUCUCCCUCCUAAGGAGAAGACUGCGGGUUCGAGUCCCGUGCGCAACG [C22U A65G G68C], which yeast fitness is on record?
A: 0.534

Q: For GUUCCGUUGGCGUAAUGGUAAUGCGUCUCCCUCCUAAGGAGAAGGCUGCGGGUUCGAGUCCCGUACGGAACG [C22U A45G], which yeast fitness is on record?
A: 0.747

Q: For GUUCCGUUGGCGUAAUGGUAAUGCGUCUCCCUCCUAAGGAGAAGACUGCGGGUUCGAGUCCCGUACGGACCG [C22U A70C], which yeast fitness is on record?
A: 0.859

Q: With GUUCCGUUGGCGUAAUGGUAAUGGGUCUCGCUCCUAAGGAGAAGACUGCGGGUUCGAGUCCCGUACGGAACG [C22U C24G C30G] as the variant, how does the yeast fitness read?
A: ≤ 0.5

Q: For GUUCCGUUGGCGUAAUGGUAAUGCGUCUCCCUCCUAAGGCGAAGACUGCGGGUUCGAGUCCCGUACGGAUCG [C22U A40C A70U], which yeast fitness is on record?
A: 0.545

Q: Which yeast fitness does the source give for GUUCCGUUGGCGUAAUGGUAAUGCGUCUCCCUCCUAAGGAGAAGACUGCGGGUUCGGGUCCCGUACGGAUCG [C22U A57G A70U] here?
A: 0.591

Q: Which yeast fitness does the source give for GUUCCGUUGGCGUAAUGGUAAUGCGUCUCCCUCCUAAGGAGUAUACUGCGGGUUCGAGUCCCAUACGGAACG [C22U A42U G44U G63A] here?
A: 0.608

Q: For GUUCCGUUGGCGUAAUGGUAAUGCGUCUACCUCCUAAGGAGAAGACUGCGGGUUCGAGUCCCGUACGGAACG [C22U C29A], which yeast fitness is on record?
A: 0.543

Q: For GUUCCGUUGGCGUAAUGGUAAUGCGUCUCACUCCUAAGGUGAUGACUGCGGGUUCGAGUCCCGUACGGAACG [C22U C30A A40U A43U], which yeast fitness is on record?
A: ≤ 0.5

Q: Which yeast fitness does the source give for GUUCCGUUGGCGUAAUGGUAAUGCGUCUCCCUCCUAAGGAGACGAAUGCGGGUUCGAGUCCCGUACGGAACG [C22U A43C C46A] here?
A: 0.626

Q: For GUUCCGUUGGCGUAAUGGUAAUGGGUCUCCCUCCUAAGGAGAAGACCGCGGGUUCGAGUCACGUACGGAACG [C22U C24G U47C C61A], which yeast fitness is on record?
A: ≤ 0.5

Q: With GUUCCGUUGGCGUAAUGGUAAUGCGUCUCCCUCCUAAGGAGUAGACUGGGGGUUCGAGUCCCGUACGGAACG [C22U A42U C49G] as the variant, how does the yeast fitness read?
A: ≤ 0.5

Q: Which yeast fitness does the source give for GUUCCGUUGGCGUAAUGGUAAUGCGUGGCCCUCCUAAGGAGAAGACUGCGGGUUCGAGCCCCGUACGGAACG [C22U C27G U28G U59C] here?
A: ≤ 0.5

Q: With GUUCCGUUGGCGUAAUGGUAAUGCGUGUCCUUCCUAAGGAGAAGACUGCGGGUUCGAGUCCCGUACGAAACG [C22U C27G C31U G68A] as the variant, how does the yeast fitness read?
A: ≤ 0.5

Q: For GUUCCGUUGGCGUAAUGGUAAUGCGUCUCCCUCCUAAGGGGAUGAGUGGGGGUUCGAGUCCUGUACGGAACG [C22U A40G A43U C46G C49G C62U], which yeast fitness is on record?
A: 0.531
